Results from ChEMBL document CHEMBL1124498.
Several values for one entry are separate records, joined by “and”; a condition that tells them apart may be missing. Equal entries are not always repeated.

Tests used:
[1] = test system: aldehyde dehydrogenase (Saccharomyces cerevisiae); assay: In vitro inhibition of yeast aldehyde dehydrogenase; set-up: concentration or dose not given beside the values; settings: concentration not given here
[2] = test system: aldehyde dehydrogenase (Saccharomyces cerevisiae); assay: In vitro inhibition of yeast aldehyde dehydrogenase is evaluated by the formation of NADH
[3] = test system: Saccharomyces cerevisiae; assay: In vitro inhibition of yeast aldehyde dehydrogenase at 100 uM concentration of compound
Method in brief: (§1)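 Commercial yeast AlDH (0.074 IU) was preincubated 10 min at 0 °C with test agent added in acetone, in 100 mM potassium phosphate pH 7.4 containing 1.0 mM NAD+. Concentration is the final level in this primary mix. A 20-µL aliquot went into 0.5 mM NAD+, 1.0 mM EDTA, 30% glycerol, 80 mM potassium phosphate pH 8.0; reaction started with benzaldehyde (0.6 µmol); NADH read at 340 nm.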

[4] = test system: Saccharomyces cerevisiae; assay: In vitro inhibition of yeast […] is evaluated by the formation of NADH at 100 uM concentration of compound
Method in brief: as §1

[5] = test system: Saccharomyces cerevisiae; assay: Inhibition of yeast […] is evaluated by formation by NADH in vitro at 10 uM concentration of compound
Method in brief: as §1

[6] = test system: Saccharomyces cerevisiae; assay: In vitro inhibition of yeast […] at 1 uM concentration of compound
[7] = test system: Saccharomyces cerevisiae; assay: In vitro inhibition of yeast […] at 100 uM concentration of compound
[8] = test system: Saccharomyces cerevisiae; assay: Inhibition of yeast aldehyde dehydrogenase is evaluated by formation by NADH in vitro at 10 uM concentration of compound
Method in brief: as §1

[9] = target: T1, Aldehyde dehydrogenase, mitochondrial (Rattus norvegicus) (UniProt P11884); assay: Inhibition of class II aldehyde dehydrogenase in vitro in intact rat liver mitochondria assayed by nmol of acetaldehyde oxidized/min.mg of protein
T1 sequence (whole entry): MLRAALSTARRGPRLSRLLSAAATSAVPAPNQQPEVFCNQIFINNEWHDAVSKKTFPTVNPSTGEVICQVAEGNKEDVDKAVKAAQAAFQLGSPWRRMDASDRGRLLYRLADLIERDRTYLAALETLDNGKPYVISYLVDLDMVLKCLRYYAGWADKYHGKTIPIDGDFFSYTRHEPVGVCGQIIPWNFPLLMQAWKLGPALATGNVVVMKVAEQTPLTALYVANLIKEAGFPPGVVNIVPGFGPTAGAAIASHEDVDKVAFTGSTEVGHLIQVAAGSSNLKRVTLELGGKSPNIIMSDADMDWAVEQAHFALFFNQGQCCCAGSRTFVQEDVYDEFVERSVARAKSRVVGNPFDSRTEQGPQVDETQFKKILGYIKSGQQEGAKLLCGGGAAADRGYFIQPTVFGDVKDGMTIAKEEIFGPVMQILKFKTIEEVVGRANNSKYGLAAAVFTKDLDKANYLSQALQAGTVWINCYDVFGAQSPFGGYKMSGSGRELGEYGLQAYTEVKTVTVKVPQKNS
Method in brief: (§2)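 Mitochondria from overnight-fasted male rats (200–250 g). Preincubated 5 min at 37 °C, then acetaldehyde (200 nmol) added for 5 min. Quenched with cold HClO4; acetaldehyde loss read by head-space GC; Lowry protein.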

[10] = target: T1, Aldehyde dehydrogenase, mitochondrial (Rattus norvegicus); assay: Inhibition of class II aldehyde dehydrogenase in vitro in osmotically disrupted rat liver mitochondria assayed by nmol of acetaldehyde oxidized/min.mg of protein
Method in brief: (§3)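 Liver mitochondria from overnight-fasted male rats (200–250 g), osmotically disrupted by leaving sucrose out of the medium. Preincubated 5 min at 37 °C, then acetaldehyde (200 nmol) added for 5 min. HClO4 quench; head-space GC; Lowry protein.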

[11] = target: T1, Aldehyde dehydrogenase, mitochondrial (Rattus norvegicus); assay: Percent inhibition of class II aldehyde dehydrogenase in vitro in intact rat liver mitochondria; settings: concentration not given here
Method in brief: as §2

[12] = target: T1, Aldehyde dehydrogenase, mitochondrial (Rattus norvegicus); assay: Percent inhibition of class II aldehyde dehydrogenase in vitro in osmotically disrupted rat liver mitochondria; settings: concentration not given here
Method in brief: as §3

**Q.** With `CCCNC(=O)N(CC)S(=O)(=O)c1ccc(Cl)cc1` as the molecule, how does the inhibition [1] read?
**A.** 98.6%

**Q.** And the ALDH activity (NADH formation rate) [2]?
**A.** 1.4 nM/min

**Q.** `CCCNC(=O)N(C(C)(C)C)S(=O)(=O)c1ccc(Cl)cc1` was tested. Which inhibition [1] did it give?
**A.** 100%

**Q.** And the ALDH activity (NADH formation rate) [2]?
**A.** 0 nM/min

**Q.** For `CCCCN(C(=O)NCCC)S(=O)(=O)c1ccc(Cl)cc1`, which inhibition [1] is on record?
**A.** 100%

**Q.** What about the ALDH activity (NADH formation rate) [2] of the same molecule?
**A.** 0 nM/min

**Q.** How did the inhibition [3] turn out when `CCCCN=C=O` was run?
**A.** 100%

**Q.** What about the AIDH activity [4] of the same molecule?
**A.** 0 nM/min

**Q.** And the AIDH activity [5]?
**A.** 11.2 nM/min

**Q.** And the inhibition [6]?
**A.** 20.8%

**Q.** What about the inhibition [7] of the same molecule?
**A.** 98.9%

**Q.** What about the AIDH activity [8] of the same molecule?
**A.** 0.2 nM/min

**Q.** With `CCCN(C)C(=O)NS(=O)(=O)c1ccc(Cl)cc1` as the molecule, how does the inhibition [1] read?
**A.** 0%

**Q.** And the ALDH activity (NADH formation rate) [2]?
**A.** 15 nM/min

**Q.** With `CCCNC(=O)N(C(C)C)S(=O)(=O)c1ccc(Cl)cc1` as the molecule, how does the inhibition [1] read?
**A.** 100%

**Q.** What about the ALDH activity (NADH formation rate) [2] of the same molecule?
**A.** 0 nM/min

**Q.** `CCCNC(=O)NS(=O)(=O)c1ccc(Cl)cc1` was tested. Which AIDH activity [9] did it give?
**A.** 28.3 nM/min

**Q.** What about the AlDH activity [10] of the same molecule?
**A.** 73.8 nmol/min/mg

**Q.** And the inhibition [11]?
**A.** 0%

**Q.** And the inhibition [12]?
**A.** 0%

**Q.** `CCCOC(=O)N(CC)S(=O)(=O)c1ccc(Cl)cc1` was tested. Which inhibition [1] did it give?
**A.** 1.4%

**Q.** What about the ALDH activity (NADH formation rate) [2] of the same molecule?
**A.** 14.6 nM/min

**Q.** With `CCCNC(=O)N(C)S(=O)(=O)c1ccc(Cl)cc1` as the molecule, how does the AIDH activity [9] read?
**A.** 13.4 nM/min

**Q.** And the AIDH activity [10]?
**A.** 19 nM/min

**Q.** What about the inhibition [11] of the same molecule?
**A.** 48.9%

**Q.** What about the inhibition [12] of the same molecule?
**A.** 73.7%

**Q.** What about the inhibition [1] of the same molecule?
**A.** 99.6%

**Q.** And the ALDH activity (NADH formation rate) [2]?
**A.** 0.6 nM/min

**Q.** For `CCN(C(=O)NC(C)(C)C)S(=O)(=O)c1ccc(Cl)cc1`, which inhibition [1] is on record?
**A.** 97.3%

**Q.** And the ALDH activity (NADH formation rate) [2]?
**A.** 2.7 nM/min

**Q.** How did the inhibition [1] turn out when `CCCNC(=O)N(CC(C)(C)C)S(=O)(=O)c1ccc(Cl)cc1` was run?
**A.** 100%

**Q.** And the ALDH activity (NADH formation rate) [2]?
**A.** 0 nM/min

**Q.** Which inhibition [1] does the source give for `CCCNC(=O)N(CC(C)C)S(=O)(=O)c1ccc(Cl)cc1` here?
**A.** 100%

**Q.** What about the ALDH activity (NADH formation rate) [2] of the same molecule?
**A.** 0 nM/min

**Q.** Which inhibition [3] does the source give for `O=C=NC1CCCCC1` here?
**A.** 100%

**Q.** And the AIDH activity [4]?
**A.** 0 nM/min

**Q.** What about the AIDH activity [5] of the same molecule?
**A.** 12.4 nM/min

**Q.** What about the inhibition [6] of the same molecule?
**A.** 12.1%

**Q.** What about the inhibition [7] of the same molecule?
**A.** 96.5%

**Q.** What about the AIDH activity [8] of the same molecule?
**A.** 0.5 nM/min

**Q.** With `CCCNC(=O)N(CCC)S(=O)(=O)c1ccc(Cl)cc1` as the molecule, how does the inhibition [1] read?
**A.** 91.1%

**Q.** And the ALDH activity (NADH formation rate) [2]?
**A.** 1.3 nM/min

**Q.** Which results are given for `CCCN=C=O`?
**A.** AIDH activity [4]: 0 nM/min; inhibition [6]: 8.8%; inhibition [7]: 100% and 98.5%
